Screens deposited in PubChem BioAssay by Johns Hopkins Ion Channel Center.
The list is not random: actives were taken first. Their share in the collection is about 3.5%.
RGS4 pot: potentiators or activators of RGS4; HEK293 M3R/inducible RGS4, carbachol calcium flux Fluo4; active compounds read low; B-score at 10 µM; 0.92% of 310,000 active; AID 463111;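 active means B-score of the integrated calcium signal more than 4 SD below the library mean, with starting fluorescence not abnormally high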;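 further: negative B-score means reduced calcium response which marks RGS4 activation or potentiation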
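test system = HEK293 cells with stable M3R and inducible RGS4 | schedule = recording 10 s baseline at 1 Hz, 100 s post-agonist | technique = Fluo4-AM (2 µM) calcium-flux fluorescence, kinetic read | measure = Agonist-evoked peak-minus-minimum fluorescence over baseline, integrated ratio, B score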
MrgX1 ag: human MrgX1 receptor agonism, primary screen. B-score at 10 µM. Q96LB2. 0.44% of 310,000 active. MrgX1-HEK293 cells, Fluo-4 calcium fluorescence, agonist mode; active compounds read high. AID 588627;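 active means calcium response B-score plate-corrected fluorescence ratio at least 3 library SD, with starting fluorescence B-score inside 5 SD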
Target sequence (Q96LB2 whole entry, looked up): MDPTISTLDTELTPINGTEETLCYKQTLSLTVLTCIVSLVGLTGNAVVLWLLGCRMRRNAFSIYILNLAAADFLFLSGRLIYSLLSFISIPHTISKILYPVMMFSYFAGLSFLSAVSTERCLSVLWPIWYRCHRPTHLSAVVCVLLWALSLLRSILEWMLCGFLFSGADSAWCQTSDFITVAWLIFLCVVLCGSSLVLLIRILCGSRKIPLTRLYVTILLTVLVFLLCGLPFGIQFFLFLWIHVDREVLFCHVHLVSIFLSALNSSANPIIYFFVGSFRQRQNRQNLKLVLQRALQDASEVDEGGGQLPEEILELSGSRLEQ
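Test system: HEK293 cells stably expressing human MrgX1 receptor; amount: 15,000 cells per well; doses: compound delivered in addition one of three; times: overnight plating before 1 h dye loading; detection: Fluo-4 NW calcium-flux fluorescence, kinetic read; read-out basis: B-scored fluorescence response ratio; controls: positive and negative controls per plate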
MrgX1 PAM: human MrgX1 positive allosteric modulation, primary screen; Q96LB2; MrgX1-HEK293, Fluo-4 calcium flux, FDSS; active compounds read high; B-score at 10 µM; 0.63% of 310,000 active; AID 588675;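 active means plate-corrected calcium response at least 3 library SD above typical, normal starting fluorescence, not activating the receptor alone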;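 further: compound read alongside a low EC10 to EC30 dose of BAM8-22 agonist; peak minus trough fluorescence over baseline measured at the second addition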
RGS4 block: human RGS4 inhibition. P49798. HEK293 M3R/RGS4 inducible, Fluo-4 calcium flux; active compounds read high; triggered by carbachol at its EC20. B-score at 10 µM. 0.45% of 310,000 active. AID 463165;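 active means B-score, a plate-corrected calcium signal, over three deviations above library mean, with baseline fluorescence within five deviations of library mean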;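 further: RGS4 expression induced by doxycycline in cells with stable M3 receptor; B-score is computed from the integrated fluorescence ratio over baseline after carbachol; higher B-score means a larger calcium signal and so more RGS4 inhibition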
Target sequence (P49798 whole entry, looked up): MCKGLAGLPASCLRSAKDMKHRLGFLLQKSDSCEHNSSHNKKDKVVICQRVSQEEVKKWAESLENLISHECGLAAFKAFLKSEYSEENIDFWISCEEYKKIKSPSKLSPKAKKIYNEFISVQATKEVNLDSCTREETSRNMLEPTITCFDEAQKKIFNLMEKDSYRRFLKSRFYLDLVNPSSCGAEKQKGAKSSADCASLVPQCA
MrgX1 antag: antagonists of human MrgX1 receptor; Q96LB2; MRGX1-HEK293 calcium flux, Fluo-4, BAM8-22 antagonism; active compounds read low; 1.3% of 310,000 active; B-score at 10 µM;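 active means calcium-response B-score plate-corrected more than 3 library SD below zero, starting fluorescence within 5 deviations, no agonist response on first addition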;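 further: peak minus trough fluorescence over baseline after final BAM8-22 challenge near maximal dose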
Numbers without * were called inactive; i = inactive; nt = not tested or not shown; ! = a repeat was not active.

SMILES	RGS4 pot	MrgX1 ag	MrgX1 PAM	RGS4 block	MrgX1 antag
CCCCNc1nc(N(C)c2ccccc2)nc(-n2ccnc2)n1	i	i	i	i	i
CCOC(=O)C1=C(COC(=O)/C=C/c2ccccc2Cl)NC(=O)NC1C (stereo not given)	i	i	8.5*	i	i
COC1=C/C(=C/c2c(N)n3nc(CC(=O)N4CCCCC4)sc3nc2=O)C=CC1=O	i	69*	i	i	i
O=C(CCS(=O)(=O)Cc1ccc(Cl)cc1)NCCCN1CCN(c2ccccc2F)CC1	-10*	i	i	i	i
CC(=O)N1N=C(c2ccncc2)CC1c1ccccc1O (stereo not given)	i	i	i	i	-7.5*
CC12CCC(C(=O)N(CSC(=S)N/N=C\c3ccccc3O)C1=O)C2(C)C (stereo not given)	i	i	9.3*	i	i
COc1ccc(C2NC(=O)NC(O)(C(F)(F)F)C2C(=O)c2ccc(C)cc2)cc1 (stereo not given)	-7.6*	i	i	i	i
CN(C)CCCN(C(=O)c1ccc(S(=O)(=O)N(C)C2CCCCC2)cc1)c1nc2ccc(Br)cc2s1	-8.7*	i	i	i	i
CCSc1nc2c(c(=O)n(C)c(=O)n2C)n1Cc1ccc(Cl)cc1	i	i	i	i	i
Cc1cccc(C(=O)O/N=C(\N)CS(=O)(=O)c2ccccc2)c1	i	i	i	i	i
Cc1ccc2c(c1)N(C(=O)CCC(=O)N1CCC(C(N)=O)CC1)CCO2	i	i	i	i	i
CCCn1nnc(NCc2ccc(OCc3cccs3)c(OC)c2)n1	i	i	i	i	i
CC1=NN(/C(=N\c2nnc(C)s2)Nc2ccc(C)cc2)[C@H](c2ccc(C)cc2)S1	i	30*	i	i	i
Cc1ccccc1SCC(=O)Nc1cc(C(F)(F)F)ccc1N1CCOCC1	i	i	11*	i	i
CCOC(=O)c1cnc2c(cnn2C)c1Oc1ccc(OC)cc1	i	i	i	i	i
Cc1nn(C)cc1C(C(=O)NC1CCCCC1)N(C(=O)Cc1cccs1)c1ccc(C(C)C)cc1 (stereo not given)	i	27*	i	i	i
C=C1CC(C(=O)N/N=C/c2ccc(O)cc2)C1	i	i	i	i	-5.9*
CCN(CC)CCOC(=O)c1ccc(NC(=O)CCCN2C(=O)/C(=C/c3cccs3)SC2=S)cc1	-8.3*	i	i	i	i
CC(CN1CCOCC1)OC(=O)c1ccc2c(c1)OCCO2 (stereo not given)	i	i	i	i	i
O=C(O)CCn1c(SCc2cccc3ccccc23)nc2ccccc21	i	i	i	i	i
Cc1nnc(SCc2nnc(-c3cccs3)o2)s1	i	i	i	i	i
COc1ccccc1C(=O)NCCC(=O)N(C)CC(=O)Nc1ccc(C)cc1	i	i	i	i	-5.2*
C#CCOCCOCCOCCNc1nc(N2CCN(C(=O)CCCCCCCCCCNC(=O)[C@H]([C@@H](C)CC)n3cc(CCCCCN)nn3)CC2)nc(N2CCN(C(=O)CCCCCCCCCCNC(=O)[C@H](CO)n3cc(CCCCCN)nn3)CC2)n1	nt	108*	i	nt	i
CCN(CC)CCOC(=O)C1(c2ccc(OC)c(OC)c2)CCCC1	i	i	i	i	i
CCc1ccc(OCC(=O)Nc2cc(S(=O)(=O)CC)ccc2O)cc1	i	i	i	i	i
SMILES	RGS4 pot	MrgX1 ag	MrgX1 PAM	RGS4 block	MrgX1 antag
CN(C)S(=O)(=O)c1cccc(C(=O)OCC(=O)Nc2sccc2C(N)=O)c1	i	i	i	i	-5*
O=C(c1cccn2c(=O)c3ccccc3nc12)N1CCN(Cc2ccc3c(c2)OCO3)CC1	i	i	i	i	i
COc1ccc(CNCCC(c2ccc(OC(C)C)cc2)C(C)C)cc1OC (stereo not given)	i	i	i	i	i
N#CCCC(CCC#N)C1=NCCc2ccccc21	i	i	i	i	i
C=CCOc1cccc(C2/C(=C(/O)c3ccc(Cl)cc3)C(=O)C(=O)N2CCN2CCOCC2)c1 (stereo not given)	i	i	i	i	-5*
Cc1cc(C)c(S(=O)(=O)Nc2ccccc2-c2ccccc2)c(C)c1	i	i	i	i	i
CN(C)C1=NC[C@H](Cc2ccccc2)N1CC1CCC(C(C)(C)C)CC1 (stereo not given in full)	i	i	i	i	-6.2*
CS(=O)(=O)/C(C#N)=C\c1cnc(S(=O)(=O)c2ccccc2)s1	i	29*	i	i	i
O=C(Nc1ccc(F)cc1)C1(S(=O)(=O)c2ccc(Cl)cc2)CC1	i	i	i	i	i
COc1cc(OC)c(OC)cc1/C=C1\Oc2cc(OS(C)(=O)=O)ccc2C1=O	i	i	i	i	-7.4*
O=C(NC1CCCC1)C(c1ccccn1)N(C(=O)c1csnn1)c1ccccc1Br (stereo not given)	i	i	i	i	i
CCOC(=O)C1=C(C)N(C)C(=O)NC1c1cccc2ccccc12 (stereo not given)	i	i	i	i	i
COc1ccccc1Nc1nnc(SCc2nnc(-c3cc(OC)c(OC)c(OC)c3)o2)s1	i	i	7.1*	i	i
Cc1cccc([N+](=O)[O-])c1NC(=O)CN(Cc1ccccc1)Cc1ccccc1	-8.6*	i	i	i	i
CN(C)NC(=S)Nc1ccc(Cl)cc1	i	i	i	i	-6*
C#CCOCCOCCOCCNc1nc(N2CCN(C(=O)CCCCCCCCCCNC(=O)Cn3cc(C[C@@H](C)O)nn3)CC2)nc(N2CCN(C(=O)CCCCCCCCCCNC(=O)[C@@H]([C@H](C)CC)n3cc(CCCCCN)nn3)CC2)n1	nt	i	6.9*	nt	i
CCOC(=O)C1CCCN(C(=O)c2ccc([N+](=O)[O-])c(C)c2)C1 (stereo not given)	i	i	i	i	i
COc1ccc(Cc2nnc(SCC(=O)N(C)CC(=O)Nc3ccc(C)cc3)o2)cc1	i	i	i	i	-4.6*
ClCC1=Nc2cccc3cccc(c23)N1	i	i	i	8.7*	i
CC(CN(C)Cc1nc(Cc2cccc(C(F)(F)F)c2)no1)CN1CCCC1 (stereo not given)	i	i	i	i	i
COc1ccc(-c2nn(-c3ccccc3)cc2/C=N/N=C(N)N)cc1OC	i	44*	i	i	i
Nc1ccc(N)c(C(=O)O)c1	i	i	i	i	-5.6*
Cc1ccc(NC(=O)CC(O)(C(F)(F)F)C(F)(F)F)cc1	i	48*	i	i	i
CCN1CCN(CCNC(=O)c2ccc(/C=C3/Sc4ccccc4N(Cc4ccccc4C)C3=O)cc2)CC1	-8.4*	nt	nt	i	nt
CCn1ncc(/C=N\NC(=O)c2ccc3c(c2)c(C)c(C)n3Cc2ccccc2)c1C	i	i	i	i	i
